Reference: ChEMBL document CHEMBL4689842, “EUbOPEN Chemogenomics Library wave 1” (2021)

System: HEK-293T
Assay: Multiplex assay against HEK293T
Type: toxicity, cell-based
Details: human
How it was run: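 Cells were classed with CellPathfinder machine-learning gating, first as Hoechst high-intensity objects or normal cells, then (normal cells) as healthy, pyknosed or fragmented nuclei, and finally (pyknosed cells) as mitotic or apoptotic. Staining of live cells at seeding used Hoechst33342, BioTracker Green Microtubule Cytoskeleton Dye, MitoTracker Red and Annexin V Alexa Fluor 680, with imaging on a CQ1 microscope at 37°C and 5% CO2 after compound addition. Tubulin, mitochondrial-mass and membrane-permeability phenotypes are per cents of healthy-nucleus cells.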

[1] = 12 h, 1 µM, compound concentration 1 uM, replicate 1
[2] = 12 h, 1 µM, compound concentration 1 uM, replicate 2
[3] = 12 h, 10 µM, compound concentration 10 uM, replicate 1
[4] = 12 h, 10 µM, compound concentration 10 uM, replicate 2
[5] = 24 h, 1 µM, compound concentration 1 uM, replicate 1
[6] = 24 h, 1 µM, compound concentration 1 uM, replicate 2
[7] = 24 h, 10 µM, compound concentration 10 uM, replicate 1
[8] = 24 h, 10 µM, compound concentration 10 uM, replicate 2
[9] = 48 h, 1 µM, compound concentration 1 uM, replicate 1
[10] = 48 h, 1 µM, compound concentration 1 uM, replicate 2
[11] = 48 h, 10 µM, compound concentration 10 uM, replicate 1
[12] = 48 h, 10 µM, compound concentration 10 uM, replicate 2

## Cc1ccccc1C(c1ccccc1C)N1C2CCC1CC(O)(c1ccccc1)C2 (stereo not drawn)
[1]
  Population Apoptotic (%): 48%
  Population Healthy Nuclei (%): 40%
  Population Mitotic Cells (%): 51%
  Population Normal (%): 82%
  Population Pyknosed Nuclei (%): 48%
  Total Cell Count: 233
[2]
  Population Apoptotic (%): 13%
  Population Healthy Nuclei (%): 39%
  Population Mitotic Cells (%): 86%
  Population Normal (%): 94%
  Population Pyknosed Nuclei (%): 55%
  Total Cell Count: 261
[3]
  Population Apoptotic (%): 53%
  Population Healthy Nuclei (%): 36%
  Population Mitotic Cells (%): 46%
  Population Normal (%): 88%
  Population Pyknosed Nuclei (%): 54%
  Total Cell Count: 350
[4]
  Population Healthy Nuclei (%): 26%
  Population Mitotic Cells (%): 78%
  Population Normal (%): 96%
  Population Pyknosed Nuclei (%): 69%
  Total Cell Count: 210
[5]
  Population Apoptotic (%): 43%
  Population Healthy Nuclei (%): 45%
  Population Mitotic Cells (%): 56%
  Population Normal (%): 82%
  Population Pyknosed Nuclei (%): 40%
  Total Cell Count: 254
[6]
  Population Apoptotic (%): 13%
  Population Healthy Nuclei (%): 61%
  Population Mitotic Cells (%): 86%
  Population Normal (%): 98%
  Population Pyknosed Nuclei (%): 32%
  Total Cell Count: 355
[7]
  Population Apoptotic (%): 49%
  Population Healthy Nuclei (%): 42%
  Population Mitotic Cells (%): 50%
  Population Normal (%): 91%
  Population Pyknosed Nuclei (%): 48%
  Total Cell Count: 339
[8]
  Population Healthy Nuclei (%): 43%
  Population Mitotic Cells (%): 68%
  Population Normal (%): 95%
  Population Pyknosed Nuclei (%): 53%
  Total Cell Count: 229
[9]
  Population Healthy Nuclei (%): 49%
  Population Mitotic Cells (%): 68%
  Population Normal (%): 87%
  Population Pyknosed Nuclei (%): 28%
  Total Cell Count: 301
[10]
  Population Healthy Nuclei (%): 85%
  Population Mitotic Cells (%): 87%
  Population Normal (%): 98%
  Population Pyknosed Nuclei (%): 10%
  Total Cell Count: 568
[11]
  Population Apoptotic (%): 50%
  Population Healthy Nuclei (%): 45%
  Population Mitotic Cells (%): 49%
  Population Normal (%): 91%
  Population Pyknosed Nuclei (%): 42%
  Total Cell Count: 372
[12]
  Population Apoptotic (%): 23%
  Population Healthy Nuclei (%): 72%
  Population Mitotic Cells (%): 76%
  Population Normal (%): 97%
  Population Pyknosed Nuclei (%): 24%
  Total Cell Count: 302
